From paper PMC4019989 (Clinical cancer research : an official journal of the …, 2009)

What was measured:
Plasma pharmacokinetics = type: in vivo, human; settings: for AUCinf, Mean: included C0; for AUClast, Mean: includes C0; for half-life / C0 / Cmax / Tmax / clearance: human, plasma, iv
Outline: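 Drug went in as an i.v. push over 1–2 min. Cycle 1 blood was drawn predose and at 5, 15, 30 min and 1, 2, 4 h postdose, plus predose and 30 min postdose on cycle 1 day 5 and day 1 of cycles 2 and 3. Plasma was assayed by validated LC/MS (lower limit of detection 0.10 μg/mL). Parameters came from pharmacokinetic analysis and modelling.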

[1] = tested on: chymotrypsin-like activity of the proteasome; settings: rats; i.v. for 5 consecutive days; multiple tissues; well tolerated; cited from earlier work
[2] = tested on: primary acute myeloid leukemia blasts; settings: tested at nanomolar levels (0.1-100 nmol/L); cited from earlier work
[3] = 11 mg/m^2 i.v. push, n = 2, plasma
[4] = 15 mg/m^2 i.v. push, n = 5, plasma
[5] = 20 mg/m^2 i.v. push, n = 4, plasma

CC(C)C[C@H](NC(=O)[C@H](CCc1ccccc1)NC(=O)CN1CCOCC1)C(=O)N[C@@H](Cc1ccccc1)C(=O)N[C@@H](CC(C)C)C(=O)[C@@]1(C)CO1 [carfilzomib]
AUCinf, Mean (Plasma pharmacokinetics; [3]): 4,463 g·mL/h
AUClast, Mean (Plasma pharmacokinetics; [3]): 4,457 ng·mL/h
AUCinf, Mean (Plasma pharmacokinetics; [4]): 9,760 g·mL/h
AUClast, Mean (Plasma pharmacokinetics; [4]): 9,728 ng·mL/h
AUCinf, Mean (Plasma pharmacokinetics; [5]): 23,660 g·mL/h
AUClast, Mean (Plasma pharmacokinetics; [5]): 23,123 ng·mL/h
half-life (Plasma pharmacokinetics): < 30 min
C0 (Plasma pharmacokinetics; 11 mg/m2): 762 ng/mL
Cmax (Plasma pharmacokinetics; 11 mg/m2): 90.2 ng/mL
Tmax (Plasma pharmacokinetics; 11 mg/m2): 9 min
clearance (Plasma pharmacokinetics; 11 mg/m2): 5060 mL/min
half-life (Plasma pharmacokinetics; 11 mg/m2): 25.3 min
C0 (Plasma pharmacokinetics; 15 mg/m2): 2120 ng/mL
Cmax (Plasma pharmacokinetics; 15 mg/m2): 326 ng/mL
Tmax (Plasma pharmacokinetics; 15 mg/m2): 5.8 min
clearance (Plasma pharmacokinetics; 15 mg/m2): 7050 mL/min
half-life (Plasma pharmacokinetics; 15 mg/m2): 28.9 min
C0 (Plasma pharmacokinetics; 20 mg/m2): 5450 ng/mL
Cmax (Plasma pharmacokinetics; 20 mg/m2): 683 ng/mL
Tmax (Plasma pharmacokinetics; 20 mg/m2): 6 min
clearance (Plasma pharmacokinetics; 20 mg/m2): 4130 mL/min
half-life (Plasma pharmacokinetics; 20 mg/m2): 17.1 min
clearance (in words) (Plasma pharmacokinetics; patients, i.v. push): higher than liver blood flow
Proteasome (chymotrypsin-like activity) inhibition [1]: > 80%
autocrine- and cytokine-dependent proliferation [2]: inhibited autocrine- and cytokine-dependent proliferation
